Results as given in ChEMBL document CHEMBL2346594, “Synthesis and evaluation of an imidazole derivative-fluorescein conjugate” (Bioorg Med Chem, 2013).
Calls of active or inactive are those of the source. The calls are words filed in the database; no cut-off is given here.

Legend:
SJSA-1 [1] = experiment: Cellular uptake in human SJSA1 cells expressing wild type p53 at 5 uM after 1 hr by fluorometric analysis in presence of nutlin-glycine; assay type: ADME, cell-based; conditions: sjsa-1, 1 h
HCT-116 [2] = experiment: Cellular uptake in human HCT116 cells expressing wild type p53 at 1 to 5 uM after 1 hr by fluorometric analysis; assay type: ADME, cell-based; conditions: hct-116, 1 h
Outline: (§1)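 SJSA-1 or HCT116 cells were plated at 400,000/well and attached for 24 h. Fluorescein conjugate or free FAM was added at final 1 and 5 µM for 1 h at 37 °C, with DMSO and medium-only controls. Cells were washed three times in warm PBS, scraped and counted. About 10,000 cells/well were read by fluorescence at 485/520 nm; 3 runs per sample.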

SJSA-1 [3] = experiment: Cellular uptake in human SJSA1 cells expressing wild type p53 at 1 to 5 uM after 1 hr by fluorometric analysis; assay type: ADME, cell-based; conditions: sjsa-1, 1 h; outline: as §1
HCT-116 [4] = experiment: Cellular uptake in human HCT116 cells expressing wild type p53 at 5 uM after 1 hr by fluorometric analysis in presence of nutlin-glycine; conditions: hct-116, 1 h
HeLa = experiment: Antiproliferative activity against human HeLa cells harboring p53 mutant at 10 uM after 5 days by MTS assay; assay type: functional, cell-based
Outline: (§2)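 Cells (wild-type or mutant p53) grown in recommended medium with 10% FBS at 37 °C under 5% CO2. Compounds were kept as 1 mmol/L DMSO stocks. Cells were seeded in 96-well plates and treated with serial concentrations (highest 10 µM) for 5 days, then read by MTS. Viability is % of untreated controls, mean SD, n = 4.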

SJSA-1 [5] = experiment: Antiproliferative activity against human SJSA1 cells expressing wild type p53 after 5 days by MTS assay; assay type: functional, cell-based; outline: as §2
RKO = experiment: Antiproliferative activity against human RKO cells expressing wild type p53 after 5 days by MTS assay; assay type: functional, cell-based; outline: as §2
HCT-116 [6] = experiment: Antiproliferative activity against human HCT116 cells expressing wild type p53 after 5 days by MTS assay; assay type: functional, cell-based; outline: as §2
SW480 = experiment: Antiproliferative activity against human SW480 cells harboring p53 mutant at 10 uM after 5 days by MTS assay; assay type: functional, cell-based; outline: as §2
Homo sapiens = species on record: Homo sapiens; experiment: Antiproliferative activity against human MDA-MB-435S cells harboring p53 mutant at 10 uM after 5 days by MTS assay; assay type: functional, cell-based; outline: as §2

Row | Drug uptake (SJSA-1 [1]) | Drug uptake (HCT-116 [2]) | Drug uptake (SJSA-1 [3]) | Drug uptake (HCT-116 [4]) | Structure (SMILES) | Activity (HeLa) | Activity (SJSA-1 [5]) | Activity (RKO) | Activity (HCT-116 [6]) | Activity (SW480) | Activity (Homo sapiens)
1 | Not Active | Active | Active | Not Active | CCOc1cc(OC)ccc1C1=N[C@@H](c2ccc(Br)cc2)[C@@H](c2ccc(Br)cc2)N1C(=O)N1CCN(CCOC(=O)CNC(=O)c2ccc(C(=O)O)c(-c3c4ccc(=O)cc-4oc4cc(O)ccc34)c2)CC1 (relative stereo) | – | – | – | – | – | –
2 | – | – | – | – | CCOc1cc(OC)ccc1C1=N[C@@H](c2ccc(Br)cc2)[C@@H](c2ccc(Br)cc2)N1C(=O)N1CCN(CCOC(=O)CN)CC1 (relative stereo) | inactive | Dose-dependent effect | Dose-dependent effect | Dose-dependent effect | inactive | inactive
3 | – | – | – | – | COc1ccc(C2=N[C@@H](c3ccc(Cl)cc3)[C@@H](c3ccc(Cl)cc3)N2C(=O)N2CCNC(=O)C2)c(OC(C)C)c1 (relative stereo) | inactive | Dose-dependent effect | Dose-dependent effect | Dose-dependent effect | inactive | inactive
